Measurements published in publication PMC6333999 (Cancer Research and Treatment : Official Journal of Korean …, 2018).
Blank lines part the entries; values can stand above or below the molecule they belong to.

Assays:
p38α [1] = conditions: background statement, no reference given; cited from earlier work
p38α [2] = test: SPR binding of peptide with p38α; conditions: BIAcore 3000, p38α on Ni-NTA chip, peptide in HBS-EP buffer
Outline: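 Pure p38α protein captured on an Ni-NTA chip. Test peptide in HBS-EP buffer injected at 0.23, 0.46 and 0.77 mM. Sensorgrams recorded, and association (KA) and dissociation (KD) constants fitted from them.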

p38δ = test: Percentage inhibition assay by ELISA; format: biochemical
Outline: (§1)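 Added to ATF-2-coated plates, 1 h at 37°C. Anti-phospho-ATF-2 1:400, then AP anti-rabbit IgG 1:4,000, each 1 h at 37°C. pNPP (pH 8.1) 90 min, NaOH stop, A405. Enzyme without peptide taken as 100% activity for % inhibition.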

p38α [3] = test: Percentage inhibition assay by ELISA; format: biochemical; conditions: ATF-2 substrate, same experiment as p38δ
Outline: as §1

[4] = molecular target: T1, recombinant GST-tag p38δ protein (UniProt O15264); test: SPR
T1 sequence: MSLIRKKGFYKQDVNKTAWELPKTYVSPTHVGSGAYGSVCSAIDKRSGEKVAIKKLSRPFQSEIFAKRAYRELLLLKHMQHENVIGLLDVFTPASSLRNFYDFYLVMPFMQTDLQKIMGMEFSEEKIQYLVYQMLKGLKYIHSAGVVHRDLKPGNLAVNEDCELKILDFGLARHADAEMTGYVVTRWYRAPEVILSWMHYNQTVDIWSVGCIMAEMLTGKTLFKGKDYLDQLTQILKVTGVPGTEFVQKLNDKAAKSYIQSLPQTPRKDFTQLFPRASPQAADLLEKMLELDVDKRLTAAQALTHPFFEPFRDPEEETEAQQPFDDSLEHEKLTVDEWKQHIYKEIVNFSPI

Molecule: C[S+]([O-])c1ccc(-c2nc(-c3ccncc3)c(-c3ccc(F)cc3)[nH]2)cc1 (stereo not drawn) [SB203580]
specificity for p38α (p38α [1]): very specific p38α inhibitor

binding to p38α (p38α [2]): no binding was observed
Molecule: WFYH
percentage inhibition of p38δ (p38δ; 75 μM peptide, ELISA, ATF-2 substrate, 100 μM ATP, pH 7.5, 37°C, 1 hour, 405 nm): 77%
phosphorylation of ATF-2 by p38δ (p38δ; kinetic assays, pure p38δ protein incubated with peptide): reduction in phosphorylation of ATF-2
inhibition of p38α (p38α [3]): no inhibition

Kd [4]: 704 pM
Molecule: WFYH [WFYH tetrapeptide]
